Compounds with a hit are over-represented: about 3.4% of the library has one in this group of screens.
ROMK mod: human ROMK K+ channel modulation, primary screen; AID 1918; P48048; 130,000 tested, 2% active; Tet-inducible ROMK, thallium flux fluorescence; actives lie on both sides; B-score at 10 µM;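 active = signal ratio slope over the read window, or its plate-corrected B-score, at least 3 SD from the plate mean, either direction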;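 note: B-score of the F/F0 ratio slope over 7 to 12 s after thallium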
Target sequence (P48048 whole entry, looked up): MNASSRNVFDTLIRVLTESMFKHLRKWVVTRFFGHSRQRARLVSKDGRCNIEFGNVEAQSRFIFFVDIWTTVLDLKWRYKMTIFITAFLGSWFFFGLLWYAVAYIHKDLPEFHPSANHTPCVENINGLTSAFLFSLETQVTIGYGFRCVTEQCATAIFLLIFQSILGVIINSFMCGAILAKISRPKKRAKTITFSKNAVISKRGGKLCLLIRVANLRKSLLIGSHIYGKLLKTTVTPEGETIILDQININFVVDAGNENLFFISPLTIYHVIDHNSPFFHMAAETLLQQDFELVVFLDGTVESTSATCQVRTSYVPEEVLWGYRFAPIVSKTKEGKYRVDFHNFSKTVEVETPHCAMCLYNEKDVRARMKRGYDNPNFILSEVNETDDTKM
KCC2 mod: modulators of human KCC2 chloride dependent transport | Q9H2X9 | 190,000 tested, 2.2% active | B-score of Tl+ flux slope (higher = more flux/activation; lower = inhibition) at 10 µM | KCC2 cells, thallium flux FluoZin-2 fluorescence;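 active = thallium flux slope and its plate-corrected score both differing from the plate sample mean at a set confidence after two filtering rounds, in either direction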;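 note: slope of fluorescence scaled to starting intensity during 10 to 20 s after thallium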
p97 inhibitor: inhibitors of human p97 ATPase | recombinant p97 ATPase, Kinase-Glo ATP luminescence, 3 h | inhibition, % at 8 µM | 220,000 tested, 0.42% active; in the data active = inhibition above about 15%
Mdm2 ligase inh: blocks human Mdm2 ubiquitin ligase activity | Q00987 | cell-based MDM2 ubiquitination luciferase reporter, 2 h; 0 = plate control, 100 = twice control, blank-subtracted | signal enhancement, % at 5 µM | 210,000 tested, 0.11% active | AID 1230;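 active = signal enhancement of 30% or more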;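 note: luminescence tracks abundance of the self-degrading MDM2-luciferase fusion protein; higher signal means inhibition of MDM2 E3 ligase activity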
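Test system: mammalian cells stably expressing self-ubiquitinating, self-degrading MDM2 E3–luciferase fusion; Amount: 2000 cells in each well; Medium: DMEM; Schedule: 4 h settle plus 2 h compound, 37 °C; Technique: SteadyLite luciferase luminescence after 15 min room-temperature reagent incubation; Benchmarks: plate control and blank wells.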
PKD1 inh: PKD1 (human) kinase inhibition; PKD1 kinase fluorescence polarization assay; inhibition, % (no concentration beside the values); 200,000 tested, 0.056% active; Q15139; AID 797; in the data active = inhibition above about 50%
DTT redox prof: compounds producing H2O2 with reducing agent – biochemical, NIH compound library profiling, artefact control for MLSCN library redox annotation, primary screen. DTT-dependent redox cycling H2O2, phenol red/HRP absorbance; 100% = 100 µM peroxide control, 0% = buffer. activation, % at 10 µM. 200,000 tested, 0.03% active. AID 878;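 active = activation of at least 50% relative to the plate's high and low controls in the primary single-dose screen; inactive = activation below 50%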;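 note: compound incubated with DTT at 0.8 mM final as the reducing agent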
ROMK hit retest: confirmation of human ROMK potassium channel modulators | shares compounds with ROMK mod | ROMK thallium flux, fluorescence ratio; active compounds read low | normalized thallium flux (F/F0 slope) at 10 µM | 3,000 tested, 54% active | AID 1917;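 active = Flux at 10 µM at least 3 SD below or above vehicle control mean in one or both replicates; inconclusive = no clear call, values can overlap the other calls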
A number is an active result; . = inactive; ? = inconclusive; / = no result given.

SMILES	ROMK mod	KCC2 mod	p97 inhibitor	Mdm2 ligase inh	PKD1 inh	DTT redox prof	ROMK hit retest
CCc1c(O)nc(SCC(=O)Nc2ccccc2)n(-c2ccccc2)c1=O	/	.	.	.	.	.	/
O=[N+]([O-])c1ccc(-c2ccc(/C=N/Nc3nc(NCc4ccccc4)nc(N4CCOCC4)n3)o2)cc1	-3.9	/	.	.	.	.	0.063
NC(=O)[C@H]1CC2(CC(c3cccc(NC(=O)CC(c4ccccc4)c4ccccc4)c3)=NO2)CN1C(=O)c1ccccc1C(=O)c1ccccc1 (stereo not given in full)	/	.	/	.	/	/	/
COc1ccc(CN2C(=O)c3cccnc3C2Nc2cc(Cl)ccc2OC)cc1 (stereo not given)	.	.	.	.	.	.	/
CN(C(=O)COC(=O)c1n[nH]c2ccccc12)C1CCS(=O)(=O)C1 (stereo not given)	.	.	.	.	.	.	/
O=C(Cn1c2ccccc2c2nc3n(c(=O)c21)CCS3)Nc1ccccc1C(F)(F)F	-3.2	.	.	.	.	.	0.069
CCCSC(=S)c1c(C)[nH]n(-c2ccccc2)c1=O	/	/	.	.	/	/	0.12
CCOc1ccc(/C=C/[N+](=O)[O-])c2ccccc12	-3.78	.	.	.	.	.	0.0426
Cc1ccccc1NC(=O)COC(=O)Cc1cccc(C(F)(F)F)c1	/	.	.	.	.	.	/
O=C(O)c1ccc(N2C(=O)/C(=C\c3ccccc3)N=C2c2ccccc2)cc1	/	.	.	/	/	/	/
CCN(CC)c1ccc(C(=O)O)cc1	/	.	.	.	.	.	/
O=C(NN1CCOCC1)c1sc2cccc(F)c2c1Cl	.	.	.	.	.	.	/
CC(=O)N1C(=O)/C(=C2\SC(=S)N(NS(=O)(=O)c3ccc(C)cc3)C2=O)c2ccccc21	.	/	.	.	.	.	/
Clc1ccc(C2[C@H]3CN(Cc4cccnc4)[C@H](c4ccccc4)C34CC2(c2cccnc2)C4)cn1 (stereo not given in full)	/	.	/	.	/	/	/
CC1=NOC(=O)/C1=C/c1ccc(O)cc1	-3.7	/	.	.	.	.	0.048
CN1C2C=C3C(C#N)=C(N)C(C#N)(C#N)[C@@H](c4ccsc4)[C@@H]3C1CC2 (stereo not given in full)	.	/	.	.	.	.	/
CN(C)c1ccc2c3c(ccc(N(C)C)c13)C(=O)OC2	/	.	.	.	/	/	.
O=C1C(Br)=Cc2cccc3cccc1c23	/	.	.	/	/	/	0.049
Cc1sc2ncnc(SCC(=O)NNC(=O)c3ccco3)c2c1C	.	.	.	.	.	.	/
Cc1ccc(NC(=O)c2cc(N3C(=O)C4CCCCC4C3=O)ccc2N2CCOCC2)cc1 (stereo not given)	.	.	.	.	.	.	/
CCOC(=O)/C=C(\C)Sc1cc(=O)oc2ccccc12	/	.	.	.	.	.	/
Oc1[nH]c2ccccc2c1N=Nc1ccccc1	/	.	.	/	/	/	0.068
Cc1ccc(C)c(-c2csc(N)c2C(=O)OC(C)C)c1	2.7	.	.	.	.	.	.
Clc1ccc(Cc2noc(CN3CCN(c4ccccc4)CC3)n2)c(Cl)c1	/	.	.	.	.	.	/
COc1ccc(Cl)cc1NC(=S)N(Cc1cccnc1)Cc1ccco1	.	.	.	.	.	.	/
SMILES	ROMK mod	KCC2 mod	p97 inhibitor	Mdm2 ligase inh	PKD1 inh	DTT redox prof	ROMK hit retest
Cc1cccc(Nc2nc3c(S(=O)(=O)c4ccccc4)nnn3c3ccccc23)c1	.	.	.	.	.	.	.
CC(=O)Cc1nsc(NC(=O)c2cc(-c3ccc(Cl)c(Cl)c3)oc2C)n1	.	/	.	.	.	.	/
O=C1/C(=C/c2cccc([N+](=O)[O-])c2)CCc2ccccc21	.	.	.	.	.	.	/
Cc1ccc2[nH]c3c(=O)n(Cc4ccco4)cnc3c2c1	/	.	.	.	/	/	/
N=c1n(Cc2ccccc2)c2ccccc2n1Cc1ccccc1	-3.6	.	.	.	.	.	?
COC(=O)c1cc(C)ccc1OCc1ccc([N+](=O)[O-])cc1	-13	.	.	.	/	/	?
O=C1CSC(c2ccccc2F)N1 (stereo not given)	.	.	.	.	/	/	/
Cn1c(=O)c2c(nc(Br)n2CCCc2ccccc2)n(C)c1=O	-4.1	/	.	.	.	.	0.063
COc1ccc(NC(=O)CSc2cc(C)ccc2C)cn1	.	.	.	.	.	.	/
C(#Cc1ccccc1)C[N+]1(CC#Cc2cccc3ccccc23)CCCC1	-4.5	.	.	.	.	.	0.049
COc1ccc(OC)c(S(=O)(=O)n2nc(C)cc2C)c1	.	/	.	.	.	.	/
COc1ccc(-c2nc3ccccc3c(=O)n2NC(=O)Cc2ccccc2)cc1	/	.	.	.	.	.	/
Cc1ccc(N2C(=O)C(CN3CCCCC3)C2c2ccccc2)cc1 (stereo not given)	.	.	.	.	.	.	/
CCN(Cc1ccccc1)C(=O)CS(=O)(=O)c1ccccc1	/	.	.	.	.	.	/
CCCNC(=O)c1nn2cc(Br)cnc2c1Br	/	/	.	.	.	.	/
COc1ccccc1NC(=O)CN1C(=O)C(C)Oc2ccccc21 (stereo not given)	/	.	.	.	.	.	/
CC(C(=O)NC1CCCc2ccccc21)N1CCN(Cc2ccc3c(c2)OCO3)CC1 (stereo not given)	-3	.	.	.	.	.	0.058
COc1ccc(C)cc1C(=O)C1CC(C(=O)O)C(C)(C)C1C (stereo not given)	.	.	.	/	.	.	/
O=C(C1CC(Cl)CN1S(=O)(=O)c1ccc(Cl)cc1)N1CCOCC1 (stereo not given)	-2	.	.	.	.	.	.
CC(C)CCNC(=O)C(CC(C)C)N(Cc1ccc2c(c1)OCO2)C(=O)c1snc(C(N)=O)c1N (stereo not given)	/	/	.	.	.	.	?
Cc1ccc(NNc2c(C)nc3ccccc3nc2=O)cc1	2.7	.	.	.	.	.	0.11
O=[N+]([O-])c1ccc(-c2nc3ccc([N+](=O)[O-])cc3[nH]2)cc1	/	/	.	.	.	.	/
COC(=O)c1ccccc1NC(=O)N[C@@H](C)C(=O)OC	/	/	.	.	.	.	/
CCOC(=O)N1CCC(NC(=O)Cn2cccc2C(=O)c2ccccc2C)CC1	.	/	.	.	.	.	/
CCN1C(=O)N(C)[C@@H](c2ccccc2)C(C(=O)OC)=C1C	/	.	/	.	/	/	/
